What follows are compounds tested against T1, Voltage-dependent calcium channel subunit alpha-2/delta-1 (Homo sapiens, UniProt P54289) (assay: Binding affinity against alpha-2 delta-1 subunit of voltage gated subunit of Ca+2 channel in human).
Summary of the method: (§1)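 [3H]gabapentin displacement binding on A710 membranes (HEK 293 cells stably transfected with human α1B, β3a and α2δ-1b subunits), following a literature method.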

T1 sequence (P54289 25-956 limits assumed): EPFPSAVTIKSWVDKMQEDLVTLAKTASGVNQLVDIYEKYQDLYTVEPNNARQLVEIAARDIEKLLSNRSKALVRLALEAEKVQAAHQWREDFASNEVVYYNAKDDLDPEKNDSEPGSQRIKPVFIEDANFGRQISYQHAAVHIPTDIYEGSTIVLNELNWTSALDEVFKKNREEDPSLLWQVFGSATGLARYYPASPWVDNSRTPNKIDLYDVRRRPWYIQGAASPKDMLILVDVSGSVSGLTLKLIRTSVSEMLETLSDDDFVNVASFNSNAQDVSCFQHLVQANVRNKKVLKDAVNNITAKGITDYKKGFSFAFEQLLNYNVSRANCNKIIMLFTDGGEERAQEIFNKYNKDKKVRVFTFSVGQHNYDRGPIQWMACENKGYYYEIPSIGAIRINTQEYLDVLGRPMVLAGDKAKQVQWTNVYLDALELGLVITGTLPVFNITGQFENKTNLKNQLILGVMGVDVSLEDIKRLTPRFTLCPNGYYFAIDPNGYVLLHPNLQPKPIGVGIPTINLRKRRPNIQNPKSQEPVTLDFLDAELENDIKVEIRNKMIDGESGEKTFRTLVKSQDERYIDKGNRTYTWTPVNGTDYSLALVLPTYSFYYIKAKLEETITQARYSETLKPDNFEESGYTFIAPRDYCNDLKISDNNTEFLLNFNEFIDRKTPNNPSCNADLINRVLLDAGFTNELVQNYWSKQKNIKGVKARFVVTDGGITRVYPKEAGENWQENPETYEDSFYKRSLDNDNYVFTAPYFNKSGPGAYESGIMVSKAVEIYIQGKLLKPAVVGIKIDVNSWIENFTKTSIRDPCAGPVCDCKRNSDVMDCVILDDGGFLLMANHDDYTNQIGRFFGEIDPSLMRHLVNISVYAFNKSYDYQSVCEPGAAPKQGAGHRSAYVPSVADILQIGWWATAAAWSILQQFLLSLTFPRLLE
T1 sequence (P54289 957-1103 limits assumed): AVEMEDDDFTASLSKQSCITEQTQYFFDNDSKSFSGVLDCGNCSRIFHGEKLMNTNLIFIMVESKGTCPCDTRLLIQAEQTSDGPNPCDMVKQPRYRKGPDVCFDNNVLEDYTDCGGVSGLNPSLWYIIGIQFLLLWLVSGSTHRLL

| Compound | IC50 |
| --- | --- |
| COc1cccc(CCNCc2cccc(COc3nn4c(C(F)(F)F)nnc4c4ccccc34)n2)c1 | 0.116 µM |
| FC(F)(F)c1nnc2c3ccccc3c(OCc3cccc(CNCCc4ccccc4)n3)nn12 | 0.072 µM |
| Cc1nnc2c3ccccc3c(OCc3cccc(CNCCc4ccccc4)n3)nn12 | 0.145 µM |
| c1ccc(CCNCc2cccc(COc3nn4c(C5CC5)nnc4c4ccccc34)n2)cc1 | 0.272 µM |
| Cc1cc(-c2nnc3c4ccccc4c(OCc4cccc(CNCCc5ccccc5)n4)nn23)no1 | 0.22 µM |
| c1ccc(CCNCc2cccc(COc3nn4c(-c5ccccc5)nnc4c4ccccc34)n2)cc1 | 0.195 µM |
| CC(C)c1nnc2c3ccccc3c(OCc3cccc(CNCCc4ccccc4)n3)nn12 | 0.342 µM |
| COCc1nnc2c3ccccc3c(OCc3cccc(CNCCc4ccccc4)n3)nn12 | 0.131 µM |
| Fc1ccccc1CCNCc1cccc(COc2nn3c(C(F)(F)F)nnc3c3ccccc23)n1 | 0.291 µM |
| COc1ccc(CCNCc2cccc(COc3nn4c(C(F)(F)F)nnc4c4ccccc34)n2)cc1 | 0.829 µM |
| CSc1nnc2c3ccccc3c(OCc3cccc(CNCCc4ccccc4)n3)nn12 | 0.194 µM |
| c1ccc(CCNCc2cccc(COc3nn4c(C5CCCCC5)nnc4c4ccccc34)n2)cc1 | 0.145 µM |
| c1ccc(CCNCc2cccc(COc3nn4cnnc4c4ccccc34)n2)cc1 | 0.23 µM |
| CCc1nnc2c3ccccc3c(OCc3cccc(CNCCc4ccccc4)n3)nn12 | 0.241 µM |

These compounds were tested against T1, Voltage-dependent calcium channel subunit alpha-2/delta-1 (assay: Binding affinity against alpha2 delta-1 subunit of voltage-gated calcium channel in human.).
Summary of the method: as §1

| Compound | IC50 |
| --- | --- |
| FC(F)(F)c1nnc2c3ccccc3c(OCc3cccc(CNC4C[C@H]4c4ccccc4)n3)nn12 (mixture of isomers) | 0.229 µM |
| Cc1ccccc1CCNCc1cccc(COc2nn3c(C(F)(F)F)nnc3c3ccccc23)n1 | 0.448 µM |
| Cc1cccc(CCNCc2cccc(COc3nn4c(C(F)(F)F)nnc4c4ccccc34)n2)c1 | 0.015 µM |
| Fc1cccc(CCNCc2cccc(COc3nn4c(C(F)(F)F)nnc4c4ccccc34)n2)c1 | 0.161 µM |
| Fc1ccc(CCNCc2cccc(COc3nn4c(C(F)(F)F)nnc4c4ccccc34)n2)cc1 | 0.63 µM |
| Cc1ccc(CCNCc2cccc(COc3nn4c(C(F)(F)F)nnc4c4ccccc34)n2)cc1 | 0.26 µM |

The remaining lines, values ahead:

| IC50 | Compound |
| --- | --- |
| 10 µM | CC(C)(Cc1ccccc1)NCc1cccc(COc2nn3c(C(F)(F)F)nnc3c3ccccc23)n1 |
| 0.029 µM | Cc1cccc(CCNC(C)c2cccc(COc3nn4c(C(F)(F)F)nnc4c4ccccc34)n2)c1 (racemic) |
| 0.028 µM | C[C@H](NCCc1cccc(Br)c1)c1cccc(COc2nn3c(C(F)(F)F)nnc3c3ccccc23)n1 |
| 10 µM | CN(CCc1ccccc1)Cc1cccc(COc2nn3c(C(F)(F)F)nnc3c3ccccc23)n1 |
| 0.174 µM | CC(C)C(NCCc1ccccc1)c1cccc(COc2nn3c(C(F)(F)F)nnc3c3ccccc23)n1 (racemic) |
| 1.37 µM | CC(Cc1ccccc1)NCc1cccc(COc2nn3c(C(F)(F)F)nnc3c3ccccc23)n1 (racemic) |
| 0.036 µM | CC(NCCc1ccccc1)c1cccc(COc2nn3c(C(F)(F)F)nnc3c3ccccc23)n1 (racemic) |
| 0.7 µM | C[C@@H](Cc1ccccc1)NCc1cccc(COc2nn3c(C(F)(F)F)nnc3c3ccccc23)n1 |
| 10 µM | C[C@@H](NCCc1ccccc1)c1cccc(COc2nn3c(C(F)(F)F)nnc3c3ccccc23)n1 |
| 0.03 µM | [3H]c1cccc(CCN[C@@H](C)c2cccc(COc3nn4c(C(F)(F)F)nnc4c4ccccc34)n2)c1 |
| 0.183 µM | CCC(NCCc1ccccc1)c1cccc(COc2nn3c(C(F)(F)F)nnc3c3ccccc23)n1 (racemic) |
| 0.198 µM | CC(CNCc1cccc(COc2nn3c(C(F)(F)F)nnc3c3ccccc23)n1)c1ccccc1 (racemic) |
| 0.03 µM | C[C@H](NCCc1ccccc1)c1cccc(COc2nn3c(C(F)(F)F)nnc3c3ccccc23)n1 |

From ChEMBL document CHEMBL1148420, “Identification and synthesis of [1,2,4]triazolo[3,4-a]phthalazine derivatives as high-affinity ligands to the alpha 2 delta-1 subunit of voltage gated calcium channel” (Bioorg Med Chem Lett, 2004)
